Here are results for 16 compounds from ChEMBL document CHEMBL1155202, “Synthesis and anticancer activity of novel 3,4-diarylthiazol-2(3H)-ones (imines)” (Bioorg Med Chem Lett, 2009).

SMILES strings stand for the structures. A value given as a limit tells only on which side of the number the result lay.

Test [1] deals with Bel-7402. The test is described as follows: Anticancer activity against human Bel7402 cells after 72 hrs. The format is functional, cell-based. To be noted: Bel-7402, 72 h. The gist of the method: (§1)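 Solid human tumour lines (liver Bel-7402, HepG2, SMMC-7721; breast MCF-7; pancreatic SW-1990; colon HCT116) were exposed to compounds. IC50 was taken as the concentration inhibiting 50% of cell proliferation. CA-4 served as positive control.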

Test [2] deals with HepG2. Kind of test: Anticancer activity against human HepG2 cells after 72 hrs. As to conditions: HepG2, 72 h. The format is functional, cell-based. The gist of the method: as §1
In test [3] the test system is SMMC-7721. The test is described as follows: Anticancer activity against human SMMC7721 cells after 72 hrs. The format is functional, cell-based. As to conditions: SMMC-7721, 72 h. The gist of the method:
as §1

For test [4], the system named is MCF7. Kind of test: Anticancer activity against human MCF7 cells after 72 hrs. As to conditions: MCF7, 72 h. The format is functional, cell-based. The method in brief: as §1
Test [5] deals with SW1990. Kind of test: Anticancer activity against human SW1990 cells after 72 hrs. To be noted: SW1990, 72 h. Format: functional, cell-based. The method in brief: as §1
Test [6] relates to HCT-116. Kind of test: Anticancer activity against human HCT116 cells after 72 hrs. The format is functional, cell-based. As to conditions: HCT-116, 72 h. The method in brief:
as §1

For test [7], the system named is CCRF-CEM. Kind of test: Anticancer activity against human CCRF-CEM cells after 72 hrs. Format: functional, cell-based. The method in brief: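 CEM human leukemia cells were exposed to compounds. IC50 was defined as the concentration required to inhibit 50% of cell proliferation.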
Test [8] concerns HepG2. Kind of test: Cell cycle arrest in human HepG2 cells assessed as increase in G2/M phase cells after 20 hrs by flow cytometry using propidium iodide staining. Format: functional, cell-based. To be noted: for EC50: HepG2, 20 h. The method in brief:
(§2)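 HepG2 cells were left untreated or treated with compounds across a dose range for 20 h at 37 °C. CA-4 served as positive control. Cell-cycle phase distribution (G1, S, G2/M fractions) was then analysed by flow cytometry.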

In test [9] the test system is HepG2. The test is described as follows: Cell cycle arrest in human HepG2 cells assessed as decrease in S phase cells after 20 hrs by flow cytometry using propidium iodide staining. The format is functional, cell-based. The gist of the method:
as §2
For orientation: In flow cytometry, cells or beads pass a laser one at a time.

The test system of test [10] is HepG2. The test is described as follows: Cell cycle arrest in human HepG2 cells assessed as decrease in G1 phase cells after 20 hrs by flow cytometry using propidium iodide staining. Format: functional, cell-based. The gist of the method:
as §2

The subject of test [11] is HepG2. The test is described as follows: Ratio of Compound EC50 to Combrestatin A4 EC50 for cell cycle arrest in human HepG2 cells assessed as increase in G2/M phase cells after 20 hrs by flow cytometry using propidium iodide staining. Format: functional.

With `COc1ccc(-c2csc(=O)n2-c2cc(OC)c(OC)c(OC)c2)cc1N`, the IC50 in test [1] amounted to 3.3 µM; in test [2], 4.5 µM; in test [3], 7.4 µM; in [4], 4.4 µM; in [5], 20.3 µM; in test [6] it was 3.4 µM. In [7], this compound yielded an IC50 of 0.24 µM. Also, the Activity result in test [8], in test [9] and in test [10] was “Dose-dependent effect” each time. The EC50 in test [8] stood at 3.89 µM. The “Ratio EC50” value in [11] was 130.
Compound `COc1ccc(-c2csc(=N)n2-c2cc(OC)c(OC)c(OC)c2)cc1` came in with an IC50 in test [7] of 1.5 µM.
Same read-out and setting: the value for `COc1ccc(-n2c(-c3cc(OC)c(OC)c(OC)c3)csc2=N)cc1` was 13.2 µM; that for `COc1ccc(-c2csc(=O)n2-c2cc(OC)c(OC)c(OC)c2)cc1[N+](=O)[O-]` was 8.2 µM.
Take `COc1ccc(-n2c(-c3cc(OC)c(OC)c(OC)c3)c(Cl)sc2=O)cc1`: in test [7], the midpoint of inhibition, the IC50, lay at 13.8 µM.
Turning to `COc1ccc(-c2c(Cl)sc(=O)n2-c2cc(OC)c(OC)c(OC)c2)cc1`, the IC50 in test [7] was > 20 µM.
Still for that read-out and setting: the value for `COc1ccc(-n2c(-c3cc(OC)c(OC)c(OC)c3)csc2=O)cc1N` was 10.1 µM.
Still for that read-out and setting: the value for `COc1ccc(-n2c(-c3cc(OC)c(OC)c(OC)c3)csc2=O)cc1[N+](=O)[O-]` was 2.7 µM; that for `COc1ccc(-n2c(-c3cc(OC)c(OC)c(OC)c3)csc2=O)cc1` was 14.9 µM.
As for `COc1ccc(/C=C\c2cc(OC)c(OC)c(OC)c2)cc1O` [COMBRETASTATIN A4], the IC50 was found to be 1.72 µM in test [1]; 0.006 µM in test [2]; 0.29 µM in test [3]; 0.03 µM in test [4]; 0.25 µM in test [5]; 0.006 µM in test [6]. The IC50 in [7] is 0.002 µM. In test [8], the EC50 was < 0.03 µM.
`COc1ccc(-c2csc(=O)n2-c2cc(OC)c(OC)c(OC)c2)cc1` gave an IC50 in test [7] of 1.8 µM.
For `COc1ccc(-c2c(Cl)sc(=O)n2-c2cc(OC)c(OC)c(OC)c2)cc1N`, the IC50 came out at 23.4 µM in test [1]; 96 µM in [2]; 118 µM in test [3]; 52.5 µM in [4]; 56.7 µM in test [5]; 85.1 µM in [6]. In test [7], this compound had an IC50 of 0.12 µM. In addition, in test [8], the EC50 was > 250 µM.
`COc1ccc(-c2c(Cl)sc(=O)n2-c2cc(OC)c(OC)c(OC)c2)cc1[N+](=O)[O-]`: it took 7.5 µM to reach half-maximal inhibition in [7] (IC50).
The same measure, in the same setting: next, `COc1ccc(-n2c(-c3cc(OC)c(OC)c(OC)c3)c(Cl)sc2=O)cc1[N+](=O)[O-]`: > 20 µM.
On to `COc1ccc(-c2csc(=N)n2-c2ccc(OC)cc2)cc1`, for which, in test [7], the IC50 is > 20 µM.
Still for that read-out and setting: the value for `COc1ccc(-n2c(-c3cc(OC)c(OC)c(OC)c3)c(Cl)sc2=O)cc1N` was 16.2 µM.

The IC50 is the concentration at which inhibition is half-maximal. The low end stands for inhibition by little substance, the high end for a need for much substance. The term EC50 denotes the concentration that produces a half-maximal response.
